From ChEMBL document CHEMBL3992520, “Development of the First Two-Pore Domain Potassium Channel TWIK-Related K+ Channel 1-Selective Agonist Possessing in Vivo Antinociceptive Activity” (J Med Chem, 2017)

Columns and labels:
Liver [1] = test: Drug level in rat liver microsomes treated with at 40 mM (E)-ethyl 2-cyano-3-(1H-indol-2-yl)acrylate measured after 24 hrs by HPLC analysis; format: ADME, microsome; conditions: 40000 µM
Procedure, shortened: (§1)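 Incubation mix: rat liver microsomes (20 mg/mL stock), phosphate buffer pH 7.4 and NADPH (40 mM stock). Drug was added from a 40 mM DMSO stock. Samples were vortexed and incubated at 37 °C with stirring.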

[2] = target: T1, Potassium channel subfamily K member 2 (Homo sapiens) (UniProt O95069); test: Agonist activity at human TREK1 expressed in HEK293 cells assessed as increase in K+ current at 100 uM measured at +60 mV by whole-cell patch clamp method relative to control; format: cell-based
T1 sequence (whole entry): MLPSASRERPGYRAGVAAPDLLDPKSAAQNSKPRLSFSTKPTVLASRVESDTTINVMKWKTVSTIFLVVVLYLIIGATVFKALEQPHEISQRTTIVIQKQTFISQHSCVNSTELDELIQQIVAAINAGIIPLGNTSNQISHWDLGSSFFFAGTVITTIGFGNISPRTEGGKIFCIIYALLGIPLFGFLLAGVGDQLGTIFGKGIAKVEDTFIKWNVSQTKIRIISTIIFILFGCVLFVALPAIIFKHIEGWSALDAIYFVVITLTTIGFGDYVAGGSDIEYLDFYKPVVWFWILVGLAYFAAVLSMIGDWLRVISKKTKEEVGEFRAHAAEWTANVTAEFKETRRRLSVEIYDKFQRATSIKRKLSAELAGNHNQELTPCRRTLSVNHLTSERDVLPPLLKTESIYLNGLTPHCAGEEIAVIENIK
Procedure, shortened: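 Human TREK-1 (kcnk2) in pIRES2-eGFP was stably expressed in HEK-293 cells under G418 selection, and cells were used 4–48 h after plating. Bath (mM): 140 NaCl, 10 TEA-Cl, 5 KCl, 3 MgCl2, 1 CaCl2, 10 HEPES, pH 7.4. Pipette (mM): 155 KCl, 3 MgCl2, 5 EGTA, 10 HEPES, pH 7.2. Holding was −80 mV, with a step to −100 mV then a 400 ms ramp to +60 mV every 5 s. Read-out was the ratio Imax/I0 taken from I/V curves. Stocks were 20 mM in DMSO.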

[3] = target: T1, Potassium channel subfamily K member 2 (Homo sapiens); test: Agonist activity at human TREK1 expressed in xenopus oocytes assessed as increase in K+ current at 20 uM measured at 0 mV by double microelectrode method relative to control; format: cell-based
Mus musculus [4] = test: Antinociceptive activity in CD1 mouse assessed as inhibition of acetic acid-induced writhes at 10 mg/kg, sc pretreated for 15 mins followed by acetic acid challenge measured within 20 mins relative to control; format: functional
Procedure, shortened: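 Male CD1 mice (20-25 g), n=8 per group, dosed at 10 mg/kg s.c. or with vehicle (5% Tween 80 in 0.9% saline). Dosing was 15 min before i.p. 0.6% acetic acid (10 mL/kg). Abdominal writhes were counted for 20 min. Effect = (mean control writhes − mean test writhes)/mean control writhes ×100.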

Mus musculus [5] = test: Antinociceptive activity in CD1 mouse assessed as increase in thermal-stimulus induced paw withdrawal latency at 60 mg/kg, sc measured after 45 mins by hot plate method relative to control; format: functional
Procedure, shortened: (§2)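 Male CD1 mice (20-25 g), n=8 per group, given 60 mg/kg s.c. After 5 min acclimatization on a plate at room temperature, mice were placed on a 52 °C hotplate. Latency to forepaw or hindpaw licking or hindpaw flicking was recorded, with a 30 s cut-off. Latency was taken after two consecutive stable baselines, then 30 and 45 min post-dose. Effect = (postdrug − predrug latency)/predrug latency ×100.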

Liver [6] = test: Drug level in rat liver microsomes treated with at 40 mM (E)-ethyl 2-cyano-3-(furan-3-yl)acrylate measured after 24 hrs by HPLC analysis; format: ADME, microsome; conditions: 40000 µM; procedure, shortened: as §1
[7] = target: T2, Potassium channel subfamily K member 10 (Homo sapiens) (UniProt P57789); test: Agonist activity at TREK-2 (unknown origin) expressed in HEK293 cells assessed as increase in K+ current at 100 uM measured at +60 mV by whole-cell patch clamp method relative to control; format: cell-based
T2 sequence (whole entry): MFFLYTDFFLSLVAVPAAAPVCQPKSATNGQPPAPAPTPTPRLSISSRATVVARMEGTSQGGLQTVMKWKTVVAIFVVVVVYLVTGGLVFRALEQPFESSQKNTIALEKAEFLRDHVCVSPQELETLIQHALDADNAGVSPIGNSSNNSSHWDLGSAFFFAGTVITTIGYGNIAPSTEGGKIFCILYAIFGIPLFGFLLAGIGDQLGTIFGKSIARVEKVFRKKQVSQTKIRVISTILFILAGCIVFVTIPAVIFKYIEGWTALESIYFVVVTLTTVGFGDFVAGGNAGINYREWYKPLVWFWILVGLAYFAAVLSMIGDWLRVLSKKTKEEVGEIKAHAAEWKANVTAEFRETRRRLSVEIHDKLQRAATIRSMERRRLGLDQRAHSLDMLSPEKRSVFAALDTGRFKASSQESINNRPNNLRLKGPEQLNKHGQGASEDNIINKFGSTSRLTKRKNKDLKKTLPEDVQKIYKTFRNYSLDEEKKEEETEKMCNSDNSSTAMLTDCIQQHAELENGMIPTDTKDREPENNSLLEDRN

[8] = target: T3, Potassium channel subfamily K member 4 (Homo sapiens) (UniProt Q9NYG8); test: Agonist activity at TRAAK (unknown origin) expressed in HEK293 cells assessed as increase in K+ current at 100 uM measured at +60 mV by whole-cell patch clamp method relative to control; format: cell-based
T3 sequence (whole entry): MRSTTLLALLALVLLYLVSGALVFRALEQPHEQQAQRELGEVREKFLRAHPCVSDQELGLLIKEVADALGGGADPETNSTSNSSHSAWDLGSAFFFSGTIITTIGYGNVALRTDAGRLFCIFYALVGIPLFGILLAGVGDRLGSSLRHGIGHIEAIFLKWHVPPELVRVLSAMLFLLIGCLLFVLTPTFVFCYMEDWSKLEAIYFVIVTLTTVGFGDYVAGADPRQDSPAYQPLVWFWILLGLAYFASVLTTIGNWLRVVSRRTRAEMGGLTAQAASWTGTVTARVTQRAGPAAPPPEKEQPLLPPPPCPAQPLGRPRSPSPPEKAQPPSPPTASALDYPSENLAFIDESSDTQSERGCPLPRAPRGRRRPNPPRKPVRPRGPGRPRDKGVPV

Mus musculus [9] = test: Antinociceptive activity in wild-type C57Bl/6J mouse assessed as increase in thermal-stimulus induced paw withdrawal latency at 60 mg/kg, sc measured after 30 mins by hot plate method relative to control; format: functional
Procedure, shortened: (§3)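 TREK-1−/− and wild-type C57Bl/6J littermates came from heterozygous crosses, n=7. Dose was 60 mg/kg s.c. The 52 °C hotplate measured paw-lick latency, 30 s cut-off, with baseline from two stable pre-dose latencies.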

Mus musculus [10] = test: Antinociceptive activity in wild-type C57Bl/6J mouse assessed as increase in thermal-stimulus induced paw withdrawal latency at 60 mg/kg, sc measured after 45 mins by hot plate method relative to control; format: functional; procedure, shortened: as §3
Mus musculus [11] = test: Antinociceptive activity in TREK1 deficient C57Bl/6J mouse assessed as increase in thermal-stimulus induced paw withdrawal latency at 60 mg/kg, sc measured after 45 mins by hot plate method relative to control; format: functional; procedure, shortened: as §3
Mus musculus [12] = test: In vivo activation of TREK1 in C57Bl/6J mouse assessed as increase in thermal-stimulus induced paw withdrawal latency at 60 mg/kg, sc measured after 30 mins by hot plate method relative to control; format: functional; procedure, shortened: as §3
[13] = target: Potassium channel subfamily K member 9 (Homo sapiens) (UniProt Q9NPC2); test: Agonist activity at TASK3 (unknown origin) expressed in HEK293 cells assessed as increase in K+ current at 100 uM measured at +60 mV by whole-cell patch clamp method relative to control; format: cell-based
Mus musculus [14] = test: In vivo activation of TREK1 in C57Bl/6J mouse assessed as increase in thermal-stimulus induced paw withdrawal latency at 60 mg/kg, sc measured after 45 mins by hot plate method relative to control; format: functional; procedure, shortened: as §3
Mus musculus [15] = test: Antinociceptive activity in CD1 mouse assessed as increase in thermal-stimulus induced paw withdrawal latency at 60 mg/kg, sc measured after 30 mins by hot plate method relative to control; format: functional; procedure, shortened: as §2
Mus musculus [16] = test: Antinociceptive activity in TREK1 deficient C57Bl/6J mouse assessed as increase in thermal-stimulus induced paw withdrawal latency at 60 mg/kg, sc measured after 30 mins by hot plate method relative to control; format: functional; procedure, shortened: as §3

Potassium channel subfamily K member 9 (Homo sapiens), sequence (Q9NPC2 whole entry): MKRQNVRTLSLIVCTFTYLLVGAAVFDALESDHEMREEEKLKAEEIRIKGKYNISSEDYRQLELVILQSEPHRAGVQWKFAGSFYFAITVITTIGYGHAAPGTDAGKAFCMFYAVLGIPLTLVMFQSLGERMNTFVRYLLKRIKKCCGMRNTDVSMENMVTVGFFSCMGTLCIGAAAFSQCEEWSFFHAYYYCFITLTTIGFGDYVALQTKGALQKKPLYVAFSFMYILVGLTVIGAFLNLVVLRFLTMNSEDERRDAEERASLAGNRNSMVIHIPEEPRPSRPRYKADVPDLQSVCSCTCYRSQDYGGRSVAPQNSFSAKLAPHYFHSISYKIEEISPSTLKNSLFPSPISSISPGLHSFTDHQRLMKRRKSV

SMILES	Drug metabolism (Liver [1])	fold change (FC) [2]	fold change (FC) [3]	inhibition in vivo at 10 mg/kg (Mus musculus [4]) [%]	Activity (Mus musculus [5]) [%]	Drug metabolism (Liver [6])	fold change (FC) [7]	fold change (FC) [8]	Activity (Mus musculus [9]) [%]	Activity (Mus musculus [10]) [%]	Activity (Mus musculus [11]) [%]	Activity (Mus musculus [12]) [%]	fold change (FC) [13]	Activity (Mus musculus [14]) [%]	Activity (Mus musculus [15]) [%]	Activity (Mus musculus [16]) [%]
N#C/C(=C\c1cc2ccccc2[nH]1)C(=O)O	Metabolite_Detected	1.18	2.44	25.8												
N#C/C(=C\c1ccoc1)C(=O)O		4.53	1.43	30.7	119.5	Metabolite_Detected	1.8	1.1	121.2	93.5	75.4	36.6	1	19	56.4	78.1
